Screening data as filed in PubChem.
Beta apoptosis: blocks beta cell apoptosis; actives 0.8% (n = 300,000); INS-1E cytokine-induced death, ATP luminescence, 48 h; percent of positive-control rescue, neutral wells zero; protection from apoptosis, % (test concentration not listed); AID 435005;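 active means Every replicate reaches about 75%, or at least half do and their mean reaches it too, limit read from the data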;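 further: 0% = cytokine-treated negative control wells and 100% = positive control rescue; higher means more ATP so stronger rescue from cytokine killing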
CSC inhib: blocks cancer stem cells; cancer stem cell-like cells viability, luminescence; inhibition, % at 7.5 µM; actives 1.1% (n = 300,000); in the data active means inhibition above about 75%; tested in HMLE shEcad cells
Lmaj promast: inhibitors of Leishmania major promastigote growth; AID 1063; inhibition, % at 10 µM; Leishmania major promastigotes, resazurin fluorescence viability; actives 9% (n = 200,000); in the data active means inhibition above about 50%;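 further: promastigotes grown with compound for 44 hours at 28 °C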
T cruzi inh: T. cruzi replication inhibition. inhibition, % (no concentration beside the values). T. cruzi beta-gal in NIH3T3, luminescence, 90 h. actives 1.4% (n = 300,000);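 active means mean inhibition across valid replicates above about 55%, limit read from the data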;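 further: signal also drops with host cell toxicity which is not excluded here; 0% = plate median of DMSO wells and 100% = zero luminescence signal; higher percent means less beta-gal luminescence so fewer parasites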
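Assay system: NIH/3T3 host cells with β-galactosidase reporter T. cruzi; input: 5,000 host fibroblasts per well; compound: single 50 nL compound addition per well in DMSO; timing: ≥90 h infection period, 3 h prior cell attachment; measured by: GalScreen β-gal luminescence, detergent lysis, 60 min; evaluation: percent inhibition of parasite-derived β-gal signal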
Mdm2 MdmX PPI: inhibitors of human Mdm2/MdmX interaction; SaOS-2 split-luciferase Mdm2/MdmX complementation, luminescence; O15151+Q00987; actives 3% (n = 330,000); inhibition, % at 8 µM;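 active means inhibition of at least 50% at 8 µM in the primary screen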
Target sequence (O15151 whole entry, looked up): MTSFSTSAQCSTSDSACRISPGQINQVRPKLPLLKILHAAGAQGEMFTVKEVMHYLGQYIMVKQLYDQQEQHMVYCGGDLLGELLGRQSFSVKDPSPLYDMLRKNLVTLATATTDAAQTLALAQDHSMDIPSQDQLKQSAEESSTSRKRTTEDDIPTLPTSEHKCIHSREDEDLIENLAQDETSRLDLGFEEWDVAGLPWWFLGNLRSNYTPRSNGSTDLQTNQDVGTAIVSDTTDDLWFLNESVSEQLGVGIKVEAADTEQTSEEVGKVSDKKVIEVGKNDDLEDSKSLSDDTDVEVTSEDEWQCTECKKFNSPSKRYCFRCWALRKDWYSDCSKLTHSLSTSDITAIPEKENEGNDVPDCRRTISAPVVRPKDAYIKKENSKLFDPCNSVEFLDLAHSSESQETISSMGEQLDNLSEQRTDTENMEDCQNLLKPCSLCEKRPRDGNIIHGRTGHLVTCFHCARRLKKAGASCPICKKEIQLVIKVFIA
Target sequence (Q00987 whole entry, looked up): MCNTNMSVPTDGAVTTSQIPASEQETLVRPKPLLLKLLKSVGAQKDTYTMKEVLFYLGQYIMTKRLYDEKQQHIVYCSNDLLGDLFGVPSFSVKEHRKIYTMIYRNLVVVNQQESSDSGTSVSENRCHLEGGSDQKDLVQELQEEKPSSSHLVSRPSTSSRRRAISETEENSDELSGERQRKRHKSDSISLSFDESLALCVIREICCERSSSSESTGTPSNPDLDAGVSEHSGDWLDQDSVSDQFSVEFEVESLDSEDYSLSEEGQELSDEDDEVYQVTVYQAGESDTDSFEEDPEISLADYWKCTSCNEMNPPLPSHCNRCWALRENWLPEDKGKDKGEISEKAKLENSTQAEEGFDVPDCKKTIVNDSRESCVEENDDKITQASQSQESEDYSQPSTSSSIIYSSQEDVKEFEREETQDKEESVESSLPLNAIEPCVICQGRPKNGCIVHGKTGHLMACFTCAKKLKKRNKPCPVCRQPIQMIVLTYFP
SKKanGAS inh: blocks kanamycin growth of S. pyogenes SKKanGAS strain; BacTiter-Glo, 6 h; inhibition, % at 7.5 µM; actives 1.3% (n = 300,000); AID 1662;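 active means mean replicate score, as percent of positive control median, at least 50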;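 further: strain carries kanamycin resistance gene driven by streptokinase promoter and grows in 40 µg/ml kanamycin; loss of luminescence reflects streptokinase promoter inhibition or plain growth inhibition; 0% = median of DMSO wells and 100% = positive control at its reference dose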
Mdm2 MdmX conf: confirmation of human Mdm2/MdmX interaction inhibitors. shares compounds with Mdm2 MdmX PPI. Mdm2-MdmX binding, luminescent assay. inhibition, % at 8 µM. actives 55% (n = 10,000). AID 489028; in the data active means inhibition above about 40%
Full FLuc ctr: full-length luciferase inhibition in Mdm2/MdmX counter-screen | shares compounds with Mdm2 MdmX PPI | SaOS-2 full-length luciferase counterscreen, luminescence | inhibition, % at 8 µM | actives 77% (n = 6,200) | AID 504607;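 active means mean inhibition at 8 µM reaching about 37%, which flags the compound as non-specific, limit read from the data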;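 further: p53-null SaOS-2 cells with luciferase driven by a doxycycline-inducible promoter; compound on cells about two nights before reading with doxycycline added after day one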
* marks the source's active call; other numbers are inactive results. This is a sample that favours compounds with a hit; in the whole collection about 9.4% have one here.

Results for C/C(=N\NC(=O)c1nnn(-c2nonc2N)c1CN1CCCCCC1)c1ccc(Br)cc1 ?
Beta apoptosis: 1.9; CSC inhib: -3.2; T cruzi inh: -8.5; Mdm2 MdmX PPI: -18.8; SKKanGAS inh: 3.2

What do the screens show for `Cc1[nH]c2ccccc2c1C(=O)C(C)OC(=O)C1CCC1` (stereo not given)?
Beta apoptosis: 0.4; T cruzi inh: -3.9; Mdm2 MdmX PPI: -8.4; SKKanGAS inh: -7.1

Results for COC(=O)[C@]1(C)N[C@H](c2ccc(-c3ccc(Cl)c(Cl)c3)c(OC)c2)[C@@H]2C(=O)N(C)C(=O)[C@@H]21 ?
Beta apoptosis: -3.5; CSC inhib: 69.4; T cruzi inh: 12.4; Mdm2 MdmX PPI: 64.9*; SKKanGAS inh: 16.7; Mdm2 MdmX conf: 40.1*; Full FLuc ctr: 49.5*

How did Cc1nc(NC(=O)c2ccc(-c3cc4ccccc4oc3=O)cc2)ccc1Br do in these assays?
Beta apoptosis: 10.9; CSC inhib: 11.9; Lmaj promast: 49.1; T cruzi inh: -6.7; Mdm2 MdmX PPI: 75.6*; SKKanGAS inh: 2.3; Mdm2 MdmX conf: 28.9; Full FLuc ctr: 77.5*

How did CN1CCN(c2ccc(NC(=O)c3ccc(-c4ccc(Cl)cc4)o3)cc2)CC1 do in these assays?
Beta apoptosis: 26.3; CSC inhib: 105.0*; T cruzi inh: 49.2; Mdm2 MdmX PPI: 100.4*; SKKanGAS inh: inconclusive; Mdm2 MdmX conf: 48.0*; Full FLuc ctr: 76.8*

Results for Cc1nc(SCC(=O)N(C)C2CCS(=O)(=O)C2)c(C#N)c(C)c1C (stereo not given) ?
Beta apoptosis: -1.8; Mdm2 MdmX PPI: -17.9

What do the screens show for `CC1CCCCN1C(=O)c1ccc(CS(=O)(=O)Cc2ccccc2)cc1` (stereo not given)?
Beta apoptosis: 1.0; CSC inhib: -10.3; T cruzi inh: 1.2; Mdm2 MdmX PPI: 1.0; SKKanGAS inh: -4.5

Results for COC(=O)COc1ccc(NC(=O)Cn2nc(-c3ccccc3)c3ccccc3c2=O)cc1 ?
Beta apoptosis: -1.7; CSC inhib: 2.8; Lmaj promast: -7.9; T cruzi inh: 0.5; Mdm2 MdmX PPI: 81.5*; SKKanGAS inh: -3.8; Mdm2 MdmX conf: 48.9*; Full FLuc ctr: 89.3*

What do the screens show for `COc1cc(NS(=O)(=O)c2ccc(N/C=C(\C#N)c3nc4cc(Cl)ccc4o3)cc2)nc(OC)n1`?
Beta apoptosis: 22.5; CSC inhib: 94.7*; Lmaj promast: -6.8; T cruzi inh: 5.7; Mdm2 MdmX PPI: 54.0*; SKKanGAS inh: 28.4; Mdm2 MdmX conf: 43.5*; Full FLuc ctr: 35.2

What do the screens show for `N=c1sc2ccccc2n1-c1ccccc1`?
Beta apoptosis: -1.2; CSC inhib: -18.7; Lmaj promast: -3.9; T cruzi inh: 10.0; Mdm2 MdmX PPI: 78.6*; SKKanGAS inh: -0.2; Mdm2 MdmX conf: 62.2*; Full FLuc ctr: 56.7*

What do the screens show for `CCN(CC)CC(O)Cn1c(C)c(-c2ccccc2)c2cc([N+](=O)[O-])ccc21` (stereo not given)?
Beta apoptosis: 0.9; CSC inhib: 21.2; T cruzi inh: 31.1; Mdm2 MdmX PPI: 35.3; SKKanGAS inh: 2.4

How did N=C(N)N=Nc1c(O)[nH]c2ccc(Br)cc12 do in these assays?
Beta apoptosis: 3.3; CSC inhib: -12.0; Lmaj promast: -4.0; T cruzi inh: 17.2; Mdm2 MdmX PPI: 40.4; SKKanGAS inh: 0.7

Results for C[C@@H]1C[C@@H]2OC(=O)[C@]3(C)[C@H]2[C@@H](OC3(C)O)[C@]2(C)C(=O)C=C[C@H]12 (stereo not given in full) ?
Beta apoptosis: -6.1; CSC inhib: 8.8; T cruzi inh: 3.3; Mdm2 MdmX PPI: -30.0; SKKanGAS inh: -1.2

How did CCOC(=O)CNC(=O)CSc1nc2cccnc2n1Cc1ccccc1 do in these assays?
Beta apoptosis: 1.6; Lmaj promast: -1.5; T cruzi inh: -1.9; Mdm2 MdmX PPI: -12.8; SKKanGAS inh: 1.3

Results for CCOC(=O)c1c(C)n(-c2ccc(OC)cc2)c2ccc(O)c(CN(C)C)c12 ?
Beta apoptosis: 10.1; CSC inhib: 10.6; T cruzi inh: 31.0; Mdm2 MdmX PPI: 63.7*; SKKanGAS inh: 0.5; Mdm2 MdmX conf: 43.9*; Full FLuc ctr: 53.7*

What do the screens show for `Cn1cc(/C=C2/SC(=O)N(CC(=O)Nc3ccc4c(c3)OCO4)C2=O)c2ccccc21`?
Beta apoptosis: 20.7; CSC inhib: 20.0; Lmaj promast: -4.1; T cruzi inh: 8.3; Mdm2 MdmX PPI: 64.2*; SKKanGAS inh: -0.4; Mdm2 MdmX conf: 20.8

Results for Cc1ccc2cc(CN(Cc3ccco3)C(=S)NCC3CCCO3)c(=O)[nH]c2c1C (stereo not given) ?
Beta apoptosis: 0.5; CSC inhib: 7.3; Lmaj promast: 4.3; T cruzi inh: 7.2; Mdm2 MdmX PPI: 13.6; SKKanGAS inh: -2.3

What do the screens show for `Brc1ccc(-c2nnc3ccc(N4CCN(c5ccccc5)CC4)nn23)cc1`?
Beta apoptosis: -5.5; CSC inhib: -2.4; Lmaj promast: 8.6; T cruzi inh: 9.6; Mdm2 MdmX PPI: 100.0*; SKKanGAS inh: -6.9; Mdm2 MdmX conf: 44.8*; Full FLuc ctr: 76.8*

What do the screens show for `CCOCCn1c(=O)c2c(nc3n2CC(C)CN3CCc2ccccc2)n(C)c1=O` (stereo not given)?
Beta apoptosis: 3.8; CSC inhib: 27.7; T cruzi inh: -3.6; Mdm2 MdmX PPI: 7.2; SKKanGAS inh: 1.1

What do the screens show for `Nc1nc(CCl)nc(Nc2cccc3ccccc23)n1`?
Beta apoptosis: -6.1; CSC inhib: 3.4; T cruzi inh: 69.7*; Mdm2 MdmX PPI: 97.4*; SKKanGAS inh: -1.9; Mdm2 MdmX conf: 98.3*; Full FLuc ctr: 61.0*

Results for O=C(CN1C(=O)S/C(=C/c2ccncc2)C1=O)Nc1ccccc1 ?
Beta apoptosis: -6.6; CSC inhib: 8.6; T cruzi inh: -7.1; Mdm2 MdmX PPI: 32.9; SKKanGAS inh: 4.9

How did CCc1ccc(C(=O)COC(=O)c2n[nH]c3ccccc23)cc1 do in these assays?
Beta apoptosis: -5.0; CSC inhib: 4.7; Lmaj promast: -2.0; T cruzi inh: -1.6; Mdm2 MdmX PPI: 13.2; SKKanGAS inh: 7.1

What do the screens show for `COc1ccc(C(=O)N=C2SC3CS(=O)(=O)CC3N2Cc2ccc(F)cc2)cc1` (stereo not given)?
Beta apoptosis: 0.3; CSC inhib: -17.6; T cruzi inh: 23.2; Mdm2 MdmX PPI: 51.0*; SKKanGAS inh: 5.3; Mdm2 MdmX conf: 40.9*; Full FLuc ctr: 65.1*

Results for COc1ccc(S(=O)(=O)NCC2CCCN(Cc3ccccc3Cl)C2)cc1 (stereo not given) ?
Beta apoptosis: 1.2; CSC inhib: 6.2; T cruzi inh: 25.9; Mdm2 MdmX PPI: 9.9; SKKanGAS inh: 3.4

How did CN(C)S(=O)(=O)c1ccc(C(=O)Nc2nnc(-c3ccc4c(c3)CCCC4)o2)cc1 do in these assays?
Beta apoptosis: 15.4; CSC inhib: 23.4; Lmaj promast: 98.5*; T cruzi inh: 46.1; Mdm2 MdmX PPI: 60.4*; SKKanGAS inh: 94.3*; Mdm2 MdmX conf: 23.4
